Laboratory results taken from ChEMBL document CHEMBL3244231, “Synthesis and identification of the major metabolites of prazosin formed in dog and rat” (J Med Chem, 1977).

What was measured:
Canis familiaris [1] = assay: Antihypertensive activity in anesthetized normotensive mongrel dog assessed as maximum decrease in blood pressure at 0.4 mg/kg, iv administered at 30 mins intervals; format: functional, Canis lupus familiaris
Procedure, shortened: (§1)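 Anesthetized normotensive mongrel dogs each received escalating iv doses of 0.1, 0.4 and 1.0 mg/kg at 30-min intervals. After each interval, the maximum fall in blood pressure (mm) was read against control. Doses refer to the amine salts and are uncorrected; one agent was given as free base. At least two dogs were used per compound, and ranges are reported.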

Canis familiaris [2] = assay: Antihypertensive activity in anesthetized normotensive mongrel dog assessed as maximum decrease in blood pressure at 1 mg/kg, iv administered at 30 mins intervals; format: functional, Canis lupus familiaris; procedure, shortened: as §1
Canis familiaris [3] = assay: Antihypertensive activity in anesthetized normotensive mongrel dog assessed as maximum decrease in blood pressure at 0.1 mg/kg, iv administered at 30 mins intervals; format: functional, Canis lupus familiaris; procedure, shortened: as §1
[4] = Drug metabolism in dog assessed as parent compound level in urine; format: ADME, Canis lupus familiaris; conditions: read-out: Drug excretion
[5] = Drug metabolism in rat assessed as parent compound level in bile; format: ADME; conditions: read-out: Drug excretion
[6] = Drug metabolism in rat assessed as parent compound level in urine; format: ADME; conditions: read-out: Drug excretion
[7] = Drug metabolism in dog assessed as parent compound level in bile; format: ADME, Canis lupus familiaris; conditions: read-out: Drug excretion

Row | dose excreted [4] [%] | dose excreted [5] [%] | dose excreted [6] [%] | dose excreted [7] [%] | Structure (SMILES) | Activity (Canis familiaris [1]) [mmHg] | Activity (Canis familiaris [2]) [mmHg] | Activity (Canis familiaris [3]) [mmHg]
1 |  |  |  |  | COc1cc2nc(N3CCN(C(=O)c4ccco4)CC3)nc(N)c2cc1O.O=S(=O)(O)O | 10 | 15 | 
2 |  |  |  |  | COc1cc2nc(N)nc(N)c2cc1OC | 3 | 23 | 0
3 |  |  |  |  | COc1cc2c(N)nc(N3CCN(C(=O)c4ccco4)CC3)nc2cc1O.O=S(=O)(O)O | 12 | 18 | 
4 | 6 | 6 | 6 | 6 | COc1cc2nc(N3CCN(C(=O)c4ccco4)CC3)nc(N)c2cc1OC.Cl [PRAZOSIN HYDROCHLORIDE] | 45 | 55 | 20
